An excerpt weighted towards active compounds, which were near 3.5% of everything screened.
MrgX1 agonist: agonists of human MrgX1 receptor, primary screen, HEK293 cells, Fluo-4 calcium flux. Fluo-4 calcium fluorescence, agonist mode; hits give high values. B-score at 10 µM. 310,000 compounds, 0.44% hits. AID 588627, 2011;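 active = calcium response B-score plate-corrected fluorescence ratio at least 3 library SD, with starting fluorescence B-score inside 5 SD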
Target sequence (Q96LB2 whole entry, looked up): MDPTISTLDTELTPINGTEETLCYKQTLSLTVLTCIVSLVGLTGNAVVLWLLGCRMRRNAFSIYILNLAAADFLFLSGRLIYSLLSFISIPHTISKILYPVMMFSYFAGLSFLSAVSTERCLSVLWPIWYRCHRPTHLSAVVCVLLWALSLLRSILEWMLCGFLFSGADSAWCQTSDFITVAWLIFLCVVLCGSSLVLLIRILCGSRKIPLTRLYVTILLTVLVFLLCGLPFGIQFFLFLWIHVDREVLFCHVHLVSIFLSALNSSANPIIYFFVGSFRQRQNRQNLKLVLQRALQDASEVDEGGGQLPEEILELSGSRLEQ
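Material: HEK293 cells stably expressing human MrgX1 receptor | Quantity: 15,000 cells per well | Times: Cells plated overnight, dye loaded 0.5 h 37 °C, 0.5 h room temperature | Measured by: Kinetic Fluo-4 NW fluorescence of intracellular calcium | Control set: Positive and negative controls per plate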
MrgX1 antag: antagonists of human MrgX1 receptor, primary screen, HEK293 cells, Fluo-4 calcium flux; BAM8-22 antagonism; hits give low values; B-score at 10 µM; 310,000 compounds, 1.3% hits; AID 588676, 2011;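 active = calcium-response B-score plate-corrected more than 3 library SD below zero, starting fluorescence within 5 deviations, no agonist response on first addition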;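 note: peak minus trough fluorescence over baseline after final BAM8-22 challenge near maximal dose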
RGS4 inh: RGS4 inhibitors, primary screen, cell-based, HEK293 M3R inducible RGS4, calcium flux; Regulator of G-protein signaling 4 (Homo sapiens), P49798; Fluo-4 calcium flux; hits give high values; triggered by carbachol at its EC20; B-score at 10 µM; 310,000 compounds, 0.45% hits;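 active = B-score, a plate-corrected calcium signal, over three deviations above library mean, with baseline fluorescence within five deviations of library mean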;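 note: RGS4 expression induced by doxycycline in cells with stable M3 receptor; B-score is computed from the integrated fluorescence ratio over baseline after carbachol; higher B-score means a larger calcium signal and so more RGS4 inhibition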
Target sequence (P49798 whole entry, looked up): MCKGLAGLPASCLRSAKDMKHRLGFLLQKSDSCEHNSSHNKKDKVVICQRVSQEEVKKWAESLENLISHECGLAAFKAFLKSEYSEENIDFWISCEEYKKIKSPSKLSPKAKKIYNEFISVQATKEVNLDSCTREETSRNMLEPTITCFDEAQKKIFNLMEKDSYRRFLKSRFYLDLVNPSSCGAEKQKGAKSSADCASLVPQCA
RGS4 pot: RGS4 potentiators or activators, primary screen, cell-based, HEK293 M3R inducible RGS4, calcium flux; B-score at 10 µM; carbachol calcium flux Fluo4; hits give low values; 310,000 compounds, 0.92% hits; AID 463111, 2010;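 active = B-score of the integrated calcium signal more than 4 SD below the library mean, with starting fluorescence not abnormally high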;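 note: negative B-score means reduced calcium response which marks RGS4 activation or potentiation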
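Material: Inducible-RGS4 HEK293 cells carrying M3 receptor; also added: carbachol at ECmax as muscarinic agonist stimulus; incubation: compound preincubation 20 min at room temperature before agonist; signal: Fluo4-AM (2 µM) calcium-flux fluorescence, kinetic read; measure: integrated calcium ratio converted to B score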
MrgX1 PAM: positive allosteric modulators of MrgX1, primary screen, HEK293 cells, Fluo-4 calcium flux | Mas-related G-protein coupled receptor member X1 (Homo sapiens), Q96LB2 | 310,000 compounds, 0.63% hits | AID 588675, 2011 | FDSS; hits give high values | B-score at 10 µM;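 active = plate-corrected calcium response at least 3 library SD above typical, normal starting fluorescence, not activating the receptor alone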;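 note: compound read alongside a low EC10 to EC30 dose of BAM8-22 agonist; peak minus trough fluorescence over baseline measured at the second addition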
RGS4 act valid: reduced carbachol calcium response, RGS4-induced M3R cells, confirmation, RGS4 activator project, cell-based, HEK293 M3R/RGS4 inducible, calcium flux, duplicate; carbachol calcium flux Fluo4; shares compounds with RGS4 pot; 1,100 compounds, 89% hits; inhibition, % at 10 µM;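 active = inhibition above 3 SD of the buffer control wells, cut at about 41% in these data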;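 note: signal is the integrated peak-minus-minimum Fluo4 fluorescence over baseline ratio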
M3R Ca counter: activity in cells without induced RGS4 expression; HEK293 M3R non-induced RGS4, Fluo4 calcium flux; after carbachol challenge at its EC90; inhibition, % at 10 µM; AID 602283; shares compounds with RGS4 pot; 1,100 compounds, 82% hits;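 active = inhibition exceeding 3 SD of buffer-only control wells, cut at about 26% in these data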;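 note: percent drop in integrated peak-minus-baseline over baseline Fluo4 ratio after carbachol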
Numbers stand for hits; – = inactive; · = no result given.

SMILES	MrgX1 agonist	MrgX1 antag	RGS4 inh	RGS4 pot	MrgX1 PAM	RGS4 act valid	M3R Ca counter
CCn1c(=NC(=O)c2cccc(N3C(=O)CCC3=O)c2)sc2c(C)ccc(OC)c21	–	–	–	-8.6	–	68	30
CS(=O)(=O)Nc1ccc(C2=NN(C(=O)c3cccc(F)c3)C(c3cccs3)C2)cc1 (stereo not given)	–	–	–	–	–	·	·
O=C(CCN1CCOCC1)N1c2ccccc2Sc2ccc(Cl)cc21	–	–	–	-8.9	–	92	90
CS(=O)(=O)c1ccc(Cl)c(NC(=O)c2cc(=O)[nH]c3ccc(S(=O)(=O)N4CCOCC4)cc23)c1	–	–	–	–	–	·	·
CCN(CC)CCC(O)(c1ccccc1)C1CCCCC1 (stereo not given)	–	–	–	-9.3	–	92	92
O=C(NCCN1CCOCC1)N1c2ccccc2Sc2ccccc21	–	–	–	-11	–	83	54
COc1ccccc1OCC(=O)Nc1nnc(C2CCCC2)s1	–	–	–	–	–	·	·
O=C(NC(=S)Nc1ccccc1N1CCN(C(=O)c2ccccc2)CC1)c1ccccc1F	–	–	–	-8	–	68	–
CC12CNCC(C)(CN(C(c3ccccc3)c3ccccc3)C1)C2	–	–	–	-7.66	–	66.0	27.3
CCOC(=O)c1ccc(Nc2cc(C)nc(C)c2C(=O)OCC)cc1	–	–	–	-8.4	–	58	84
COc1cccc(/C=N/NC(=O)c2ccc(N3CCCC3=O)cc2)c1	–	–	–	–	–	·	·
CCc1nnc(NC(=O)c2sc3nc4cc(C)ccc4cc3c2N)s1	–	–	–	-8.8	–	72	32
O=[N+]([O-])c1cc([N+](=O)[O-])c(Oc2ccc(F)cc2)cc1NN1CCCCC1	–	–	–	–	–	·	·
COCCN(C(=O)Nc1ccccc1OC)c1nc2ccccc2s1	–	–	–	-7.7	–	92	91
CN(C)CC#CCOC(c1ccccc1)c1ccccc1	–	–	–	-8.9	–	92	72
COc1ccc(C(=O)CCN2CCN(c3ccccc3OC)CC2)cc1	–	–	–	–	–	·	·
O=C(Nc1nc2ccc(S(=O)(=O)N3CCCC3)cc2s1)c1ccco1	–	–	–	-7.61	–	–	–
Cc1ccc(-c2nc3ccccn3c2NCc2ccc3c(c2)OCO3)cc1	–	–	–	-9.5	–	89	71
COc1cccc(C2SCC(=O)N2c2ccc(C)cc2)c1OC (stereo not given)	–	–	–	-8.9	–	92	86
Cc1ccc(C)c(N2CCN(C(=O)c3ccc(CS(=O)(=O)c4ccccc4C)o3)CC2)c1	–	–	–	-8.8	–	88	66
COc1cccc(NC(=O)CSc2nnc(NC(=O)c3ccco3)s2)c1	–	–	–	–	–	·	·
CC1CCc2c(sc(NC(=O)CSc3ncn[nH]3)c2C#N)C1 (stereo not given)	–	–	–	–	–	·	·
CC/C(=N\NC(=O)c1nnn(-c2nonc2N)c1-c1cccc(OC)c1)c1ccc(C)cc1	–	–	–	–	–	·	·
CCCOC(=O)Nc1c(C)cccc1C(C)C	–	–	–	–	–	·	·
CNc1c(NS(=O)(=O)c2cc(Cl)ccc2OC)c(=O)oc2ccccc12	–	–	–	–	–	·	·
SMILES	MrgX1 agonist	MrgX1 antag	RGS4 inh	RGS4 pot	MrgX1 PAM	RGS4 act valid	M3R Ca counter
O=C1CSC(c2cccc([N+](=O)[O-])c2)N1Cc1ccccc1 (stereo not given)	–	–	–	–	–	·	·
O=C(Nc1ccc2c(c1)CCCN2C(=O)c1ccccc1)c1ccccc1	–	–	–	-9.03	–	62.0	–
O=CN1CCN(C(=O)c2ccc([N+](=O)[O-])cc2)CC1	–	–	–	–	–	·	·
COc1cc(-c2cc(-c3ccc(N)cc3)[nH]c(=O)c2C#N)cc(OC)c1OC	–	–	–	-8	–	–	–
C/C(=N\NC(=O)CNC(=O)c1ccccc1Br)c1ccco1	–	–	–	–	–	·	·
CC(=O)c1c(O)c(C)c(-c2ccccc2)n(-c2ccccc2)c1=O	–	–	–	–	–	·	·
COc1cc(C(O)CO)ccc1O (stereo not given)	–	–	·	·	–	·	·
c1ccc(COc2ccc(CNCc3cccnc3)cc2)cc1	–	–	–	-13	–	84	42
Cc1ccc(C)c(NC(=O)C(NCC(C)(C)N2CCOCC2)c2ccccc2)c1 (stereo not given)	–	–	–	-10.3	–	92.0	94.8
CN(Cc1ccccc1)S(=O)(=O)c1ccc(NS(=O)(=O)Cc2ccccc2)cc1	–	–	–	-8.84	–	85.0	57.3
CCOC(=O)c1c(NC(=O)/C=C/C(=O)O)sc(C)c1-c1ccc(C(C)(C)C)cc1	–	-5.2	–	-12	–	92	90
COc1ccccc1C(=O)NCC1CCN(c2ccc(S(=O)(=O)N3CCOCC3)cc2)CC1	–	–	–	-7.77	–	93.0	85.8
Cc1ccc(C(=O)Nc2ccc(CN3CCCCC3)cc2)c(C)c1	–	–	–	-8.5	–	55	84
COc1cc(O)c(CC=C(C)C)c(O)c1C(=O)CCc1ccc(O)cc1	–	–	–	-9.28	–	91.0	76.3
COC(=O)c1c(NC(=O)CN2C(=O)NC3(CCC(C(C)(C)C)CC3)C2=O)sc2c1CCCCC2 (stereo not given)	–	–	–	–	–	·	·
O=C(Cc1ccccc1[N+](=O)[O-])N1CCc2ccccc2C1	–	–	–	–	–	·	·
COc1cccc(-c2noc(CCC(=O)NCC3CCCO3)n2)c1 (stereo not given)	–	–	–	–	–	·	·
CN(Cc1ccccc1C#N)S(=O)(=O)c1cccs1	–	–	–	–	–	·	·
O=C(c1nn(Cc2ccccc2)c(=O)c2ccccc12)N1CCN(C/C=C/c2ccccc2)CC1	–	–	–	–	–	·	·
CCCCCCNS(=O)(=O)c1ccc(Cl)s1	–	–	–	-9.97	–	43.0	83.8
